Assay results: article PMC6581564 (Biomacromolecules, 2019)

Assays:
MUC5AC = MUC5AC (Sus scrofa, UniProt A0A8W4FM62); test: Equilibrium dialysis; type: binding, pig; settings: mucin 0.5% w/v; for Mucin binding rank within the NIH Clinical Collection (NCC) set (ΔG): in PBS, 41 NCC molecules, 200 nM
[1] = cited from earlier work
[2] = tested on: P. aeruginosa strain PAO1; test: Colistin efficacy; type: cell-based, Pseudomonas aeruginosa; settings: colistin 8 or 16 μg/mL, 24 h
[3] = tested on: P. aeruginosa strain PAO1; test: Colistin MIC by modified broth microdilution assay; type: cell-based, Pseudomonas aeruginosa; settings: in MHB, 37 °C, 24 hours, visual inspection
Summary of the method: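 PAO1 grown overnight in Mueller-Hinton II broth (MHB) at 37 °C, then diluted into fresh MHB to about 3×10⁴ CFU/mL. Test compound stock in water was serially diluted 2-fold in MHB and mixed 1:10 with the inoculum (final 1 mg/mL to 0.4 μg/mL). Plates incubated 24 h at 37 °C. MIC taken as the lowest concentration with no visible growth.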

MUC5AC, sequence (A0A8W4FM62 1-4915): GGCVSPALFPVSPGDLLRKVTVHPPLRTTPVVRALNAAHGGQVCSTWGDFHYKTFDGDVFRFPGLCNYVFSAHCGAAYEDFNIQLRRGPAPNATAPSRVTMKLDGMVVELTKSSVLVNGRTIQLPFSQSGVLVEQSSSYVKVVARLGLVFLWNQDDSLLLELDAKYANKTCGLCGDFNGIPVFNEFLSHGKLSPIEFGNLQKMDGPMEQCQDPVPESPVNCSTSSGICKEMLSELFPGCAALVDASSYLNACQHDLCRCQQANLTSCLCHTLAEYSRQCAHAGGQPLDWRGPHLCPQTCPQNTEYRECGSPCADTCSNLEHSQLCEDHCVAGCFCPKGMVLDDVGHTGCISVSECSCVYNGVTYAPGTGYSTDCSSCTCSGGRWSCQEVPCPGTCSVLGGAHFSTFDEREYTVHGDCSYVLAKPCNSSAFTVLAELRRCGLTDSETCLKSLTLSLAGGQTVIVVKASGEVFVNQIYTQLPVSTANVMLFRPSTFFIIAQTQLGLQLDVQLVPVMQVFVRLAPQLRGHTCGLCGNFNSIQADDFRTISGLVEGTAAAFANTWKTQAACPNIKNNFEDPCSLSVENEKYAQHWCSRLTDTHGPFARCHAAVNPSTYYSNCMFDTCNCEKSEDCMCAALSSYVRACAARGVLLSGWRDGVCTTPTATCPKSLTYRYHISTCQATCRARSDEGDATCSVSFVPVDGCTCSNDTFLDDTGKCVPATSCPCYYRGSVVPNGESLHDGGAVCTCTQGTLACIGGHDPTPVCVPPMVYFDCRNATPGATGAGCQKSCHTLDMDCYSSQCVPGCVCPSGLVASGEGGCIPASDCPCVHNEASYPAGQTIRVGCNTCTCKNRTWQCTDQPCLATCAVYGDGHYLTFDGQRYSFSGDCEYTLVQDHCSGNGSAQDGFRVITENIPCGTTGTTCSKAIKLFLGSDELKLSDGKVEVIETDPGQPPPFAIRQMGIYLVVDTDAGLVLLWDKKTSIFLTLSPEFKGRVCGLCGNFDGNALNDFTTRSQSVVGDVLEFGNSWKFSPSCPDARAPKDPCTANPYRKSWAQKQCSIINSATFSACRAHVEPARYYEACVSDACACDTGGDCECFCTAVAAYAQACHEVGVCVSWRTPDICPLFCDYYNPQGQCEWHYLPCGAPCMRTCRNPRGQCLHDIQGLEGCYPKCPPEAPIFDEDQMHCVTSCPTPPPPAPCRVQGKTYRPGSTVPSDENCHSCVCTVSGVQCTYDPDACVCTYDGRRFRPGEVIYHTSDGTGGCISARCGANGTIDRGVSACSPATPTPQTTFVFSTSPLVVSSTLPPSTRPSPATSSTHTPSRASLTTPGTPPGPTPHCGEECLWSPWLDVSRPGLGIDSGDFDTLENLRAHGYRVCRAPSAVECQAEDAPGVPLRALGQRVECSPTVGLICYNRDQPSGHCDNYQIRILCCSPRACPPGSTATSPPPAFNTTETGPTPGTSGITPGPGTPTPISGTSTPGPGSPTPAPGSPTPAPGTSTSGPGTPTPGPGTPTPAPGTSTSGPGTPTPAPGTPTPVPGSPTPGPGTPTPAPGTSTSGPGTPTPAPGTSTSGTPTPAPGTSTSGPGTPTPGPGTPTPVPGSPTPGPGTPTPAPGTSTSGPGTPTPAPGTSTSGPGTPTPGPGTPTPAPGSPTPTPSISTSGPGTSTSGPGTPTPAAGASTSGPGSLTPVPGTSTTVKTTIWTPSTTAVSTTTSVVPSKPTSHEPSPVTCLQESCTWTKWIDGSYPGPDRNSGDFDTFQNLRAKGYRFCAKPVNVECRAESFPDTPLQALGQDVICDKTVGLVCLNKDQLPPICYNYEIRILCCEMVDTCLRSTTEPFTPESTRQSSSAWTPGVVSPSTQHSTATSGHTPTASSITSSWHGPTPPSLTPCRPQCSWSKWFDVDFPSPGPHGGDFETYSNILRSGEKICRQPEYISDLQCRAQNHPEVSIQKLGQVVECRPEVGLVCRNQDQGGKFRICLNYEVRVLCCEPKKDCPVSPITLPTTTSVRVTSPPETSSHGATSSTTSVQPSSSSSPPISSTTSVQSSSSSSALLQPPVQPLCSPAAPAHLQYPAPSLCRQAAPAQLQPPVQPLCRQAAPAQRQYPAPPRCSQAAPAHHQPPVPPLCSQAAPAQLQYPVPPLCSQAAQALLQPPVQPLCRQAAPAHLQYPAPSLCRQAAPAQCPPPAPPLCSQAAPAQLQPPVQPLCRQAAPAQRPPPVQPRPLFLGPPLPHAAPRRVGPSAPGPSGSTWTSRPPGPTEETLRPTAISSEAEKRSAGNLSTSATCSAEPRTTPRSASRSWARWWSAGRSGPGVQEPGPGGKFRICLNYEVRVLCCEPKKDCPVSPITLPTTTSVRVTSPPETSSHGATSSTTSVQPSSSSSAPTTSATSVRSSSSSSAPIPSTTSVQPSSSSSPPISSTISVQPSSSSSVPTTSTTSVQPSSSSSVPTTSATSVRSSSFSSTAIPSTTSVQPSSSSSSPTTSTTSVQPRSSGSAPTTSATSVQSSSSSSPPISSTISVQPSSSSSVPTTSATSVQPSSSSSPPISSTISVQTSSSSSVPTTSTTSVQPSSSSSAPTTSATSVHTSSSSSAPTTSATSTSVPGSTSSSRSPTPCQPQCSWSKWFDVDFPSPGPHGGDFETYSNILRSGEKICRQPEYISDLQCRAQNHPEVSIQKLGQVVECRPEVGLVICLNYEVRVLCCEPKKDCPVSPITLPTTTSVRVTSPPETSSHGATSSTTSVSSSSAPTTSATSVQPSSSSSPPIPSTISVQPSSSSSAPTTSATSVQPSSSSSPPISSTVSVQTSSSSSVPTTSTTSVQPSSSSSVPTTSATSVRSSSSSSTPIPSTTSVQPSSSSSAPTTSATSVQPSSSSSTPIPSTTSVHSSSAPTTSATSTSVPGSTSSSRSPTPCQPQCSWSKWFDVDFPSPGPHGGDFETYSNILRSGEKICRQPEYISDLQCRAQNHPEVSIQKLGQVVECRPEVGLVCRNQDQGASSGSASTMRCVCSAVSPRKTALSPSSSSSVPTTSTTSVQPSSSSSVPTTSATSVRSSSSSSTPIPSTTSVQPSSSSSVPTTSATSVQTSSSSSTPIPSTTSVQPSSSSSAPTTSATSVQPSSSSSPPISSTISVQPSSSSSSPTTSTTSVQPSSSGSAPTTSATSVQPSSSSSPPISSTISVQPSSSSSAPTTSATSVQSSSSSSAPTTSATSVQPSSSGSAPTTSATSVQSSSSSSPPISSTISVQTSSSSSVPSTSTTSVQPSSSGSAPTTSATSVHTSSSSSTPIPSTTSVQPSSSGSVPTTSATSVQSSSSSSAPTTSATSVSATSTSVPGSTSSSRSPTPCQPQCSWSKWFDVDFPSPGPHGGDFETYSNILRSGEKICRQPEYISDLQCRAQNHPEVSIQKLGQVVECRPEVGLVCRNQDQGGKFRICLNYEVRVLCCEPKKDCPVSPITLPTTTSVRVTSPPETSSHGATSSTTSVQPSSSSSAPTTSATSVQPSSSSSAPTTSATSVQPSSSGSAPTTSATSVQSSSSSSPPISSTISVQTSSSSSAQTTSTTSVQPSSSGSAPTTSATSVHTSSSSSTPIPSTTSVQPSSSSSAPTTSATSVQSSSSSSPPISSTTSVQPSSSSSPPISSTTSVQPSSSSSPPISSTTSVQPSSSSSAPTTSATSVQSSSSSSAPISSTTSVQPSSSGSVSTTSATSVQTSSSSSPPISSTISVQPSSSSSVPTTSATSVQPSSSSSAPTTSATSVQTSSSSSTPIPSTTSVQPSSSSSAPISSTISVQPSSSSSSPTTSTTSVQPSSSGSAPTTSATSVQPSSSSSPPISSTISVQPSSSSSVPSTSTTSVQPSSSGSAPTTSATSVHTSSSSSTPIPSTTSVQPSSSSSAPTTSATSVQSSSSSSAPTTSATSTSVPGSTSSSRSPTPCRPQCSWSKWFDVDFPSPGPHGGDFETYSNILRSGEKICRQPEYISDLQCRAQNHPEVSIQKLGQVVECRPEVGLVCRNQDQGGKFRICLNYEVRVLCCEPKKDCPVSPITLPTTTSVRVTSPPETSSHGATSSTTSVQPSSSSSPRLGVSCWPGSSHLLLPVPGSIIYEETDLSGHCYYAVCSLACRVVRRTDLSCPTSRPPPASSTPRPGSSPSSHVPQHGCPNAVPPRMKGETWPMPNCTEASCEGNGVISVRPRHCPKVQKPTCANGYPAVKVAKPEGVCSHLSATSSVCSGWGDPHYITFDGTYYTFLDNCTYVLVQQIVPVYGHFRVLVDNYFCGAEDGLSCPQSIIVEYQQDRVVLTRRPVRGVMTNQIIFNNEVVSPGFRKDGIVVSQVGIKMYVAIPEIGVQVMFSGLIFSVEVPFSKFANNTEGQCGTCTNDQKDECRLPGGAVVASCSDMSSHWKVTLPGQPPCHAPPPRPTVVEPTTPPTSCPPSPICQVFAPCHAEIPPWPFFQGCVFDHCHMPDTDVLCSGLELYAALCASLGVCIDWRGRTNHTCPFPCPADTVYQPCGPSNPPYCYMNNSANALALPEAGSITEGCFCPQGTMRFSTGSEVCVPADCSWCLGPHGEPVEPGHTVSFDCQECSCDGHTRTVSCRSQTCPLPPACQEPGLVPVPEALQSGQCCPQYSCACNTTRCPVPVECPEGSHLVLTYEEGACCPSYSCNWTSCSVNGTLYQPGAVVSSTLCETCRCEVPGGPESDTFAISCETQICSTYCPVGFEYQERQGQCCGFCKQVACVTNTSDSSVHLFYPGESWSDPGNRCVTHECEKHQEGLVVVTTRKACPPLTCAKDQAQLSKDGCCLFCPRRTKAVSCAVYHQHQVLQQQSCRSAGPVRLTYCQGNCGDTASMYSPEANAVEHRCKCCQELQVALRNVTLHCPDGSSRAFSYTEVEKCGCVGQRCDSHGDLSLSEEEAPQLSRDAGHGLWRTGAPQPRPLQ

Compound	Mucin binding rank within the NIH Clinical Collection (NCC) set (ΔG) (MUC5AC)	Molecular charge [1]	also measured
Nc1nc(Cl)nc2c1ncn2[C@H]1C[C@H](O)[C@@H](CO)O1 [cladribine]	four strongest mucin binders	–	–
O=c1c(-c2ccccc2)c1-c1ccccc1 [diphencyprone]	four strongest mucin binders	–	–
COc1cccc2c1C(=O)c1c(O)c3c(c(O)c1C2=O)C[C@@](O)(C(=O)CO)C[C@@H]3O[C@H]1C[C@H](N)[C@H](O)[C@H](C)O1 [doxorubicin]	four strongest mucin binders	–	–
CNCCCC12CCC(c3ccccc31)c1ccccc12 [maprotiline]	four strongest mucin binders	–	–
NC[C@H]1O[C@H](O[C@H]2[C@H](O)[C@@H](O[C@H]3O[C@H](CO)[C@@H](O)[C@H](N)[C@H]3O)[C@H](N)C[C@@H]2N)[C@H](N)C[C@@H]1O [tobramycin]	–	+5	–
colistin	–	+5	Effect of methylcellulose on colistin activity (surviving PAO1 cells, CFU) ([2]; MC 0.5% w/v in MHB): negligible effect; Effect of mucin on colistin activity (surviving PAO1 cells, CFU) ([2]; mucin 0.5% w/v in MHB): inhibited the effect of colistin to a substantial degree; Binding to mucin (ΔG; negative ΔG implies binding) (MUC5AC; colistin 10 μM, 4 h, 37 °C): bound to mucin; MIC [3]: 8 µg/mL
